Structures are written as SMILES.

Data on two compounds can be found in ChEMBL document CHEMBL5257161, “Mycobacterium tuberculosis CitA activity is modulated by cysteine oxidation and pyruvate binding” (RSC Med Chem, 2023).

Experiment [1] relates to Mycobacterium tuberculosis. Put plainly: Binding affinity to Mycobacterium tuberculosis CitA R153ZM mutant expressed in Escherichia coli cells assessed as change in melting temperature in presence of oxaloacetate by thermal shift assay. The method in brief: (§1)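 Thermal shift used 25 μM purified protein in 50 mM Tris pH 8.0 with 2 mM ligand (sodium pyruvate, OAA, or both), plus Protein Thermal Shift dye at 2X final. ΔTm was taken from the melt-curve derivative relative to protein without ligand.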

For experiment [2], the system named is Mycobacterium tuberculosis. Kind of experiment: Binding affinity to Mycobacterium tuberculosis CitA R149E mutant expressed in Escherichia coli cells assessed as change in melting temperature in presence of oxaloacetate by thermal shift assay. The essentials: as §1
Experiment [3] deals with Mycobacterium tuberculosis. Kind of experiment: Binding affinity to Mycobacterium tuberculosis CitA R153ZM mutant expressed in Escherichia coli cells assessed as change in melting temperature by thermal shift assay. The method in brief: as §1
Experiment [4] deals with Mycobacterium tuberculosis. Put plainly: Binding affinity to Mycobacterium tuberculosis CitA R149E mutant expressed in Escherichia coli cells assessed as change in melting temperature by thermal shift assay. The method in brief: as §1
Experiment [5] concerns Mycobacterium tuberculosis. Put plainly: Binding affinity to Mycobacterium tuberculosis CitA R153M mutant expressed in Escherichia coli cells assessed as Kcat/Km by Michaelis-Menten analysis. The method in brief:
(§2)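 His-tagged CitA (wild type or variant) was expressed in E. coli, purified by cobalt affinity and size exclusion, then dialysed against 20 mM Tris pH 8.0. Activity was measured by DTNB (300 μM) thiol detection of released CoA at 412 nm, with OAA and AcCoA substrates and 10 nM enzyme, in 50 mM Tris pH 8.0 at 25 °C. A no-enzyme control was run. Triplicate runs were fitted to Michaelis–Menten.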

Experiment [6] concerns Mycobacterium tuberculosis. Put plainly: Binding affinity to Mycobacterium tuberculosis CitA R149E mutant expressed in Escherichia coli cells assessed as apparent Km by Michaelis-Menten analysis. The method in brief:
as §2

Experiment [7] concerns Mycobacterium tuberculosis. Kind of experiment: Binding affinity to Mycobacterium tuberculosis CitA R149E mutant expressed in Escherichia coli cells assessed as Vmax by Michaelis-Menten analysis. The method in brief: as §2
Experiment [8] has as its system Mycobacterium tuberculosis. Kind of experiment: Binding affinity to Mycobacterium tuberculosis CitA R153M mutant expressed in Escherichia coli cells assessed as Vmax by Michaelis-Menten analysis. The method in brief:
as §2

The test system of experiment [9] is Mycobacterium tuberculosis. Kind of experiment: Binding affinity to Mycobacterium tuberculosis CitA R153M mutant expressed in Escherichia coli cells assessed as catalytic constant by Michaelis-Menten analysis. The essentials: as §2
For experiment [10], the system named is Mycobacterium tuberculosis. Kind of experiment: Binding affinity to Mycobacterium tuberculosis CitA R149E mutant expressed in Escherichia coli cells assessed as change in melting temperature in presence of pyruvate by thermal shift assay. The method in brief:
as §1

Experiment [11] has as its system Mycobacterium tuberculosis. Put plainly: Binding affinity to Mycobacterium tuberculosis CitA R153M mutant expressed in Escherichia coli cells assessed as apparent Km by Michaelis-Menten analysis. The method in brief:
as §2

For experiment [12], the system named is Mycobacterium tuberculosis. Kind of experiment: Binding affinity to Mycobacterium tuberculosis CitA R149E mutant expressed in Escherichia coli cells assessed as catalytic constant by Michaelis-Menten analysis. The method in brief: as §2
For experiment [13], the system named is Mycobacterium tuberculosis. Put plainly: Binding affinity to Mycobacterium tuberculosis CitA R153ZM mutant expressed in Escherichia coli cells assessed as change in melting temperature in presence of pyruvate by thermal shift assay. The essentials:
as §1

Experiment [14] deals with Mycobacterium tuberculosis. Put plainly: Binding affinity to Mycobacterium tuberculosis CitA R149E mutant expressed in Escherichia coli cells assessed as Kcat/Km by Michaelis-Menten analysis. The method in brief: as §2

On to `CC(=O)C(=O)O`, for which the ΔTm in [1] stood at 14.3 °C; in [2], 10.7 °C; in experiment [3], 0.51 °C; in experiment [4], 0.47 °C.
Consider `O=C(O)CC(=O)C(=O)O`, for which the kcat/Km in experiment [5] is 1.05e+06 M⁻¹ s⁻¹; in [14], 400000 M⁻¹ s⁻¹. In addition, the results for the Km in [6] and in [11] were 11.7 µM and 3.2 µM, respectively. Besides, the Vmax was found to be 2.8 µM/min in [7] and 2 µM/min in experiment [8]. The ΔTm in experiment [3] was determined as 14.3 °C; in experiment [10], 10.7 °C; in experiment [4] it was 10.8 °C; in [13], 14.3 °C. The figures for the kcat in experiment [9] and in experiment [12] were 3.3 s⁻¹ and 4.68 s⁻¹, respectively.

What is called ΔTm is the change in melting temperature against a reference sample. One may read the kcat/Km as the turnover number divided by the Michaelis constant. A word on the Km: it is the concentration of substrate that gives half-maximal velocity. A word on the Vmax: it is the top rate of the reaction or transport when substrate is in excess. As a reminder, the kcat is the maximal rate divided by the concentration of active sites.
